# High-throughput results: PubChem BioAssay, Johns Hopkins Ion Channel Center
# KCNK9 inh = inhibitors of human KCNK9 two-pore domain potassium channel; Q9NPC2; HEK293 KCNK9, FluxOR thallium flux fluorescence; stronger effect = lower value; B-score at 10 µM; 310,000 compounds, 1.2% hits; AID 488922;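 active means ratio B-score over 3 SD below the library mean, with starting fluorescence within 5 SD of its mean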;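 further: negative B-score means less thallium flux so channel inhibition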
# KCNQ1 act = human KCNQ1 channel potentiation or activation; CHO-K1 KCNQ1, thallium flux FluxOR fluorescence; stronger effect = higher value; 310,000 compounds, 0.35% hits; B-score at 10 µM; AID 2648; P51787;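 active means fluorescence ratio B-score, a plate-corrected score, at least three library SD, with initial intensity B-score within 5 SD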
#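 Schedule – 37 °C overnight plating, 90-min dark dye load, 20-min compound pretreatment · System – stable KCNQ1 CHO-K1 line · Probe or stimulus – thallium- and potassium-containing depolarizing buffer · Measured by – kinetic FluxOR fluorescence, 10 s baseline plus 110 s post-stimulus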
# Kir21 block = Kir2.1 (mouse) channel inhibition. HEK293-Kir2.1, FluxOR thallium flux fluorescence; stronger effect = lower value. B-score at 10 µM. 310,000 compounds, 0.85% hits. AID 1672;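 active means fluorescence ratio B-score at or below minus 3 SD of library scores, with starting-brightness B-score within 2 SD, cut at about -4.2 in these data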;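 further: channel flux triggered by added potassium and thallium sulfate stimulus; B-score of peak minus minimum fluorescence over baseline after thallium stimulus; more negative B-score means stronger Kir2.1 block with less thallium influx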
# Target sequence (P35561 whole entry, looked up): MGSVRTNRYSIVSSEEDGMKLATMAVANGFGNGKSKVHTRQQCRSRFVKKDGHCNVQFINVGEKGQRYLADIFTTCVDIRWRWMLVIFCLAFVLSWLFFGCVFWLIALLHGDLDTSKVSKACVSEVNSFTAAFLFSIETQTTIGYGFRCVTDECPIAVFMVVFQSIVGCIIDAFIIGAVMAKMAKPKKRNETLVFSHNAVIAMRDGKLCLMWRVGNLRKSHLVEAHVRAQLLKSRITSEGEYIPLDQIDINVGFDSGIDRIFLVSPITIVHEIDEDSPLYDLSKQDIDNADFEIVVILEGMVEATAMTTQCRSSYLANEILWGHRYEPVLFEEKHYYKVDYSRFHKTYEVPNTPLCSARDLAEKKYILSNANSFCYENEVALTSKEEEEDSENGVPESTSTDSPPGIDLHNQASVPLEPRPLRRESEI
# hERG rescue = compounds protecting human hERG from proarrhythmic drug block. activation (rescue from dofetilide block), less the hit threshold, % at 10 µM. 310,000 compounds, 0.51% hits. CHO-hERG, FluxOR thallium flux, dofetilide IC70 present;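 active means activation above the mean of controls blocked by dofetilide plus 5 SD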;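 further: thallium influx through hERG after potassium depolarization seen as dye fluorescence rise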
# KCNQ1 block = blocks the human KCNQ1 potassium channel; B-score at 10 µM; 310,000 compounds, 1.3% hits; CHO-K1 KCNQ1, FluxOR thallium flux fluorescence; stronger effect = higher value; P51787;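 active means compounds whose thallium flux B-score, printed positive for inhibition, exceeds three library SD while starting fluorescence stays within three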;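 further: channel opened by potassium depolarization with thallium stimulus after 20 min compound exposure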
# KCNK3 inh = human KCNK3 channel inhibition, primary screen; B-score at 10 µM; AID 602410; 340,000 compounds, 0.84% hits; CHO-KCNK3 thallium flux, FluxOR fluorescence; stronger effect = lower value;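 active means B-score under library mean minus 4 SD, starting fluorescence ratio at most library mean plus 5 SD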;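 further: more negative B-score means stronger inhibition of thallium flux through KCNK3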
# * hit, by the source's call; i = inactive; / = no result given. This is a sample that favours compounds with a hit; in the whole collection about 3.8% have one here.
SMILES,KCNK9 inh,KCNQ1 act,Kir21 block,hERG rescue,KCNQ1 block,KCNK3 inh
CC(CN1CCN(Cc2ccccc2)CC1)c1ccccc1 (stereo not drawn),i,i,0.32,-4,i,i
O=C(NCC(c1ccco1)N1CCc2ccccc2C1)c1ccc(Cl)c([N+](=O)[O-])c1 (stereo not drawn),i,i,-0.28,-13,6*,i
CCCn1ncc([C@@H]2C[C@H]3CN(Cc4cccc(Cl)c4)C(=O)[C@]34CCCN24)c1C,i,i,0.01,-11,i,i
N#Cc1c(C(F)(F)F)cc(-c2ccccc2)nc1SCc1nc(N)nc(N2CCOCC2)n1,i,i,0.68,-15,i,i
Cc1cc(NC(=O)c2cccs2)n(-c2nc3ccccc3[nH]2)n1,i,i,-0.75,-7,i,i
COc1ccccc1CNS(=O)(=O)c1cc(C)ccc1OC,i,i,-5.6*,-7,i,i
CN1/C(=C\C(=O)COc2ccc3c(c2)OCO3)C(C)(C)c2ccccc21,-8*,i,-0.19,-16,i,i
Cc1ccnc(NC(=O)CNC(=O)c2ccc3c(c2)OCO3)c1,i,15*,-0.05,-6,i,i
CCCNC(=O)Cc1c(C)oc2ccccc12,i,i,0.23,-12,i,i
COc1ccc(CNC(=O)CN=C2NC(=O)C(c3ccccc3)(c3ccccc3)N2)cc1,i,i,-0.26,-6,i,i
Cc1ccc(-c2ccc(SCC(=O)N3CCc4ccccc43)nn2)cc1,i,i,0.01,-7,i,/
O=C(Nc1ccc(Cl)c(Cl)c1)c1ccncc1,i,i,0.43,-11,i,i
Clc1nccnc1N/N=C/c1ccc(Br)cc1,i,i,2.2,-1,i,i
CCC[C@H]1COCCS(=O)(=O)N1Cc1ccccc1F,i,i,-0.46,-3,i,i
CC(CC12CC3CC(CC(C3)C1)C2)NCc1ccccc1O (stereo not drawn),i,i,-5*,-13,6*,i
O=C(CSCc1cccc(Cl)c1)Nc1ccccc1-c1ccccc1,i,i,-5.7*,-2,i,i
O=C(CSc1nc2cc(Cl)ccc2s1)NC1CCCc2ccccc21 (stereo not drawn),-7.8*,i,-1.1,-3,i,i
COC(=O)c1ccc(NC(=S)NC(=O)c2cc(-c3ccccc3)nc3ccccc23)cc1,i,29*,1.1,6.2*,i,i
O=c1ccnc(SCCc2ccc([N+](=O)[O-])cc2)[nH]1,i,i,-1.1,-10,i,i
c1coc(-c2nc(-c3ccncc3)no2)c1,i,i,1.3,4,i,i
CCOc1ccc(CCNC(=O)c2cc(-c3ccccc3)c(N3CCOCC3)s2)cc1OCC,i,i,0.27,-5,6*,i
O=C(NC(=S)Nc1ccc(N2CCCCC2)c(Cl)c1)c1cccs1,i,65*,-0.81,13*,i,i
O=S(=O)(NC1CCCCC1Oc1ccccc1)c1ccc(Cl)cc1 (stereo not drawn),i,i,-3.7,-9,i,i
CC(=O)Sc1nc(-c2ccccc2)[nH]c1S(=O)(=O)c1ccc(C)cc1,i,i,0.36,-7,10*,/
COc1cc(/C=C(/C#N)c2ccccc2F)ccc1OCc1ccccc1,i,i,-0.52,-13,i,i
CCNC(=S)N1CCn2cccc2C1c1ccc(F)cc1 (stereo not drawn),-8*,i,-0.69,-8,i,i
CCOc1cc(/C=C2/C(=O)ON=C2C)cc(Br)c1O,i,i,-1.9,-13,9*,i
